# Mdm2-MdmX inh: disrupts the human Mdm2-MdmX interaction. 3% of 330,000 active. O15151+Q00987. SaOS-2 split-luciferase Mdm2/MdmX complementation, luminescence. inhibition, % at 8 µM. AID 485346;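 active = inhibition of at least 50% at 8 µM in the primary screen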
# XBP1 UPR activ: adaptive UPR (XBP1) activation; activation, % at 20 µM; 0.33% of 330,000 active; CHO-XBP1 luciferase reporter, IRE1-XBP1 UPR activation, luminescence; percent of tunicamycin response, DMSO as zero;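 active = versus positive control, 20 µM dose yields 30% or more activation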;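 also: 100% = tunicamycin at 10 µg/mL and 0% = DMSO only wells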
#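 Assay system: IRE1-XBP1 luciferase reporter CHO line. Input: 1000 cells/well. Buffer or medium: F12 with 10% serum. Doses: 20 µM, 1% DMSO. Times: overnight seeding at 37 °C, 6 h compound treatment at 37 °C. Technique: Steady-Glo luciferase glow luminescence, 10 min after reagent addition.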
# UBC13 inh: human UBC13 polyubiquitination inhibition; P61088; 0.47% of 330,000 active; inhibition, % at 20 µM; UBC13 polyubiquitin chain formation, TR-FRET; in the data active = inhibition above about 45%, passing the limit was not always enough
# UPR CHOP act: activators of apoptotic arm of unfolded protein response (CHOP) | CHO-CHOP luciferase reporter, UPR activation, luminescence; percent of tunicamycin response over DMSO baseline | activation, % at 10 µM | 0.34% of 330,000 active | AID 449763;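 active = at 10 µM dose, activation of 40% or more, normalized to positive control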;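 also: 100% = tunicamycin at 10 µg/mL and 0% = DMSO alone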
#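 Material: CHO-CHOP cells, stable luciferase reporter of PERK-eIF2a-CHOP signalling; quantity: 500 reporter cells seeded per well; buffer or medium: F12 medium containing 10% fetal bovine serum; compound: one dose, 10 µM in 0.5% DMSO; incubation: 6 h compound treatment, 37 °C; measured by: Steady-Glo luciferase luminescence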
# Apaf1 inhib: human Apaf-1 inhibition; reconstituted apoptosome caspase-3 activity, DEVD-Rh110 fluorescence; inhibition, % at 20 µM; 0.71% of 330,000 active; AID 489030; active = inhibition of at least 40% at 20 µM;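 also: plate controls were DMSO wells for no effect and DEVD-CHO caspase inhibitor wells for full effect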
#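 Material: reconstituted apoptosome with Apaf-1, cytochrome c, caspase-9, procaspase-3, dATP. Technique: Rh110 fluorescence intensity. Buffer or medium: pH 7.5 Hepes buffer with CHAPS, BSA, DTT. Times: 30 min plus 50 min, RT.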
# Mdm2-MdmX conf: confirmation of human Mdm2/MdmX interaction inhibitors. shares compounds with Mdm2-MdmX inh. Mdm2-MdmX binding, luminescent assay. inhibition, % at 8 µM. 55% of 10,000 active. AID 489028; in the data active = inhibition above about 40%
# Full FLuc ctr: counter-screen for Mdm2/MdmX inhibitors: full-length luciferase | SaOS-2 full-length luciferase counterscreen, luminescence | shares compounds with Mdm2-MdmX inh | inhibition, % at 8 µM | 77% of 6,200 active;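 active = mean inhibition at 8 µM reaching about 37%, which flags the compound as non-specific, limit read from the data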;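 also: p53-null SaOS-2 cells with luciferase driven by a doxycycline-inducible promoter; compound on cells about two nights before reading with doxycycline added after day one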
# Starred values were filed as active, the others as inactive; nt = no result given. The list is not random: actives were taken first. Their share in the collection is about 4.1%.
SMILES,Mdm2-MdmX inh,XBP1 UPR activ,UBC13 inh,UPR CHOP act,Apaf1 inhib,Mdm2-MdmX conf,others
O=c1c2ccccc2sn1-c1ccc(F)cc1,51*,-2,-4,11,22,12,
c1ccc2c(NCCc3c[nH]c4ccccc34)c3ccccc3nc2c1,100*,5,36,3,6,60*,Full FLuc ctr=55*
Nc1cc2c(cc1C(=O)c1ccc(Cl)cc1)OCCO2,27,4,2,-3,11,nt,
COc1ccc(/C=C/c2ccccc2)cc1[C@H]1[C@H]2C=CC[C@@H](C)[C@@H]2C(=O)N1Cc1ccccc1,50,2,-15,4,13,22,
O=[N+]([O-])c1ccc(N=Nc2ccc(O)cc2O)cc1,98*,2,-273,6,7,56*,Full FLuc ctr=30
CN(c1ncnc(N)c1[N+](=O)[O-])C1CCS(=O)(=O)C1 (stereo unspecified),51*,5,12,-1,3,44*,Full FLuc ctr=40*
CC(NC(=O)COC(=O)CN1C(=O)c2ccccc2C1=O)c1ccccc1 (stereo unspecified),-13,3,2,1,2,nt,
Cc1noc(C)c1CSc1nc2ccccc2c(=O)n1-c1ccccc1,67*,5,2,4,-1,63*,Full FLuc ctr=67*
Cc1cnc(NC(=O)COc2cccc3c2OC(C)(C)C3)s1,77*,1,-2,-2,0,68*,Full FLuc ctr=42*
CC(=O)Nc1ccc(N2C(=O)CSC2c2cccc(Br)c2)cc1 (stereo unspecified),16,1,7,0,5,nt,
CCOc1ccc(S(=O)(=O)Nc2cc(NS(=O)(=O)c3ccc(OCC)cc3)cc(C(=O)O)c2)cc1,-10,0,-26,0,16,nt,
CCOC(=O)C1CCN(C2=C(NS(=O)(=O)c3ccc(Cl)cc3)C(=O)c3ccccc3C2=O)CC1,8,-1,-46,5,14,nt,
CCOC(=O)C1(CCc2ccccc2)CCN(Cc2c(O)cccc2OC)CC1,55*,-5,17,-3,6,26,
CC(=O)N1N=C(c2cccc([N+](=O)[O-])c2)OC1c1cccc(Br)c1 (stereo unspecified),19,-2,3,1,14,nt,
CCCCCn1c(=O)[nH]c2cc(C(=O)NC3CCN(Cc4ccccc4)CC3)ccc2c1=O,92*,-2,7,-1,-3,29,
CCC/C=N/Nc1nc2ccccc2s1,-66,5,0,4,-2,nt,
CCC(CC)C(=O)Nc1nnc(S(=O)(=O)Nc2ccccc2C)s1,-26,-4,-10,-2,12,nt,
O=C1c2c(O)ccc(O)c2C(=O)c2c(NCCNCCO)ccc(NCCNCCO)c21,100*,-4,34,-3,78*,98*,Full FLuc ctr=2
CCOC(=O)c1[nH]c2ccc(OC)cc2c1NC(=S)N1CCN(C(=O)OCC)CC1,-3,-1,13,2,-6,nt,
CCOc1ccc(CN2CCN(CC(O)Cn3c4ccccc4c4ccccc43)CC2)cc1 (stereo unspecified),89*,10,13,4,23,72*,Full FLuc ctr=36
COc1ccc(C[C@H]2CN3C(=NC[C@@H]3Cc3ccccc3)N2C[C@H](C)NC(=O)CCC2CCCCC2)cc1,68*,4,17,4,52*,48*,Full FLuc ctr=72*
COc1c(C(=O)Nc2ccccc2N2CCOCC2)cc2ccccc2c1Br,50*,-2,-1,0,10,14,
Nc1ccn([C@@H]2O[C@H](CO)[C@@H](O)C2O)c(=O)n1 (stereo partly specified),65*,-6,-20,-1,-6,70*,Full FLuc ctr=47*
[O-][n+]1onc2c1CCc1c-2nn(-c2ccccc2Cl)[n+]1[O-],43,-9,3,-3,-5,nt,
CCOC(=O)N1C(=O)[C@](c2ccc(Cl)cc2)(C(C)C)N1C(=O)OCC,80*,1,7,11,4,44*,Full FLuc ctr=49*
SMILES,Mdm2-MdmX inh,XBP1 UPR activ,UBC13 inh,UPR CHOP act,Apaf1 inhib,Mdm2-MdmX conf,others
CC(=O)c1ccc(NC(=O)C2=CC(c3cccs3)=NS(=O)(=O)N2C)cc1,34,-2,4,-1,-8,nt,
COc1ccc(C/C(N)=N/OC(=O)c2ccc(Cl)cc2)cc1,8,0,2,0,11,nt,
COc1cccc(-c2cccc(NC(=O)C3CCN(Cc4nccs4)CC3)c2)c1,16,-3,10,1,-6,nt,
O=C(c1ccccc1)c1ccc(OCC(O)CN2CCCCC2)cc1 (stereo unspecified),3,2,-2,0,0,nt,
Cc1oc2c(CN3CCC(C)CC3)c(O)ccc2c(=O)c1-c1ccccc1,6,-7,13,0,0,nt,
COCc1cc(C)nc(SCC(=O)Oc2ccccc2)c1C#N,4,-1,-2,0,4,nt,
Cc1ccc(C(=O)NC(=S)Nc2cccc(-c3nc4ccccc4s3)c2)cc1,-6,0,-1,3,3,nt,
COc1ccc(/C=C2\SC(=S)N(CCC(=O)N3CCCCC3)C2=O)cc1,64*,-1,-11,-2,22,46*,Full FLuc ctr=90*
